Measured values collected from several papers.
Compare with care: the assays were run in different laboratories.
Effect on: cell growth or viability

SMILES | cell line | technique | time | pH | IC50
COc1cc(Nc2nccc(-c3cnn4nc(OC)ccc34)n2)cc(C(F)(F)F)c1 | HCC38 | ATP luminescence |  |  | 930 nM
Nc1ccn([C@@H]2O[C@H](CO)[C@@H](O)C2(F)F)c(=O)n1 | HFF-1 | MTT |  |  | 14400 nM
O=C(N/N=C/c1cccn1CCCN1CCOCC1)Nc1cc2c(Nc3ccc(F)c(Cl)c3)ncnc2cc1O[C@H]1CCOC1 | PC-3 | MTT | 72 h |  | 6320 nM
Nc1nc2sc(CCCCCCCCc3ccc(C(=O)N[C@@H](CCC(=O)O)C(=O)O)cc3)cc2c(=O)[nH]1 | R2/PCFT4 |  | 96 h | pH 7.2 | > 1000 nM
O=C(/C=C/C=C/c1ccc2c(c1)OCO2)N1CCCCC1 | HUVEC | MTT | 48 h |  | 41.6 µg/mL
CCCCN(Cc1ccc(C(=O)NO)cc1)C(=O)Nc1ccccc1 | HAL-01 | ATP luminescence | 72 h |  | 9050 nM
Nc1nc2sc(CCc3ccc(C(=O)N[C@@H](CCC(=O)O)C(=O)O)cc3)cc2c(=O)[nH]1 | R2/PCFT4 |  | 96 h | pH 7.2 | > 1000 nM
CCN(CC)CCn1cccc1/C=N/NC(=O)Nc1cc2c(Nc3ccc(F)c(Cl)c3)ncnc2cc1O[C@H]1CCOC1 | PC-3 | MTT | 72 h |  | 150 nM
CC(C)C[C@H](NC(=O)[C@H](Cc1ccccc1)NC(=O)c1cnccn1)B(O)O | Ishikawa | ATP luminescence |  |  | 7.1 nM
CCOc1cc(-c2nc3ccc(C)cc3[nH]2)ccc1O | C26 | MTT | 48 h |  | 32800 nM
COC1=C2C[C@@H](C)C[C@H](OC)[C@H](O)[C@@H](C)/C=C(\C)[C@H](OC(N)=O)[C@@H](OC)/C=C\C=C(/C)C(=O)NC(=CC1=O)C2=O | HUVEC | MTT |  |  | 41 nM
Nc1nc2sc(CCCc3ccc(C(=O)N[C@@H](CCC(=O)O)C(=O)O)cc3)cc2c(=O)[nH]1 | R2/PCFT4 |  | 96 h | pH 7.2 | > 1000 nM
OCc1ccc2c(c1C#Cc1ccc(O)cc1)C(c1ccc(O)cc1)(c1ccc(O)cc1)c1cc(O)ccc1-2 | HUVEC | MTT | 48 h |  | > 50000 nM
C=CCNC1=C2C[C@@H](C)C[C@H](OC)[C@H](O)[C@@H](C)/C=C(\C)[C@H](OC(N)=O)[C@@H](OC)/C=C\C=C(/C)C(=O)NC(=CC1=O)C2=O | HUVEC | MTT |  |  | 1200 nM
COc1cc(/C=C/C(=O)CC(=O)/C=C/c2ccc(O)c(OC)c2)ccc1O | HUVEC | MTT | 48 h |  | 10.3 µg/mL
COc1cc(-c2ncn(/C=C\C(=O)OC(C)C)n2)cc(C(F)(F)F)c1 | MEG-01 |  | 72 h |  | 83 nM
